In the first experiment the test system is Cricetinae gen. sp. Description: Antifertility activity was determined in hamsters (two to six dose levels, 6-18 animals per group) treated subcutaneously (sc) from day 4 to day 6 of gestation.
Conditions: not given
It counts as functional, Mesocricetus auratus. The method in brief: (§1)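 Syrian Golden hamsters dosed sc on three consecutive days, gestation days 4 to 6. Two to six dose levels, 6–18 animals per group. Animals killed on day 10 of gestation, and implantation sites and live fetuses counted.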
In turn, `CCCC[C@](C)(OC)[C@@H](O)/C=C/C1[C@H](O)CC(=O)[C@@H]1C/C=C\CCCC(=O)OC` (some centres not stated) registered an ED50 of over 1 mg/kg.

Consider `CCCC[C@](C)(OC)[C@H](O)/C=C/C1[C@H](O)CC(=O)[C@@H]1C/C=C\CCCC(=O)OC` (some centres not stated), for which the ED50 is over 1 mg/kg.

With `CCCC[C@@](C)(OC)[C@H](O)/C=C/C1[C@H](O)CC(=O)[C@@H]1C/C=C\CCCC(=O)OC` (some centres not stated), the ED50 is over 1 mg/kg.

`CCCC[C@](C)(OC)[C@@H](O)/C=C/C1[C@H](O)CC(=O)[C@@H]1CCCCCCC(=O)OC` (stereo in doubt; form 1) gave an ED50 of over 2.5 mg/kg.

The molecule `CCCC[C@@](C)(OC)[C@H](O)/C=C/C1[C@H](O)CC(=O)[C@@H]1CCCCCCC(=O)OC` (some centres not stated) yielded an ED50 of over 2.5 mg/kg.

In turn, `CCCC[C@@](C)(OC)[C@@H](O)/C=C/C1[C@H](O)CC(=O)[C@@H]1C/C=C\CCCC(=O)OC` (some centres not stated) had an ED50 of over 1 mg/kg.

The molecule `CCCC[C@@](C)(OC)[C@@H](O)/C=C/C1[C@H](O)CC(=O)[C@@H]1CCCCCCC(=O)OC` (some centres not stated) displayed an ED50 of over 2.5 mg/kg.

The subject of the next experiment is Rattus norvegicus. In words: Compound was evaluated for antisecretion activity using stomach perfusion test in the anesthetized rat (iv administration) in experiment 2. The format is functional. Particulars: read-out: ID50 (the source's name). The method in brief:
(§2)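 Stomach perfusion in anesthetized rats. Gastric hypersecretion driven by continuous iv histamine infusion at 1.5 mg/kg per hour. Compound given iv. ID50 read from a plot of response, as percent of control, against log dose.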
For the molecule `CCCC[C@](C)(OC)[C@@H](O)/C=C/C1[C@H](O)CC(=O)[C@@H]1CCCCCCC(=O)OC` (stereo in doubt; form 2), the ED50 amounted to 0.3 mg/kg.

In the next experiment the test system is Cricetinae gen. sp. In words: (§3) Antifertility activity was determined in hamsters (two to six dose levels, 6-18 animals per group) treated subcutaneously (sc) from day 4 to day 6 of gestation.
Conditions: not given
It counts as functional, Cricetulus griseus. The method in brief: as §1
The molecule `CCCCC[C@H](O)/C=C/[C@@H]1[C@@H](C/C=C\CCCC(=O)O)[C@@H](O)C[C@H]1O` [DINOPROST] returned an ED50 of 0.06 mg/kg.

The next experiment relates to Rattus norvegicus. Description: Compound was evaluated for antisecretion activity using stomach perfusion test in the anesthetized rat (iv administration); At the dose of 500 ug/kg, some animals died. Particulars: read-out: ID50 (the source's name). It counts as functional.
For `CCCCC[C@H](O)/C=C/[C@@H]1[C@@H](C/C=C\CCCC(=O)O)[C@@H](O)C[C@H]1O` [DINOPROST], the ED50 is over 0.3 mg/kg.

The test system of the next experiment is Rattus norvegicus. In words: Compound was evaluated for antisecretion activity using stomach perfusion test in the anesthetized rat (iv administration). It counts as functional. Particulars: read-out: ID50 (the source's name).
With `CCCC[C@](C)(OC)[C@@H](O)/C=C/C1[C@H](O)CC(=O)[C@@H]1C/C=C\CCCC(=O)OC` (some centres not stated), the ED50 came to 1.5 mg/kg.

In the case of `CCCC[C@](C)(OC)[C@H](O)/C=C/C1[C@H](O)CC(=O)[C@@H]1C/C=C\CCCC(=O)OC` (some centres not stated), the ED50 was 0.5 mg/kg.

Regarding `CCCC[C@](C)(OC)[C@@H](O)/C=C/C1[C@H](O)C[C@H](O)[C@@H]1C/C=C\CCCC(=O)OC` (some centres not stated), the ED50 is over 4 mg/kg.

For the molecule `CCCC[C@@](C)(OC)[C@H](O)/C=C/C1[C@H](O)CC(=O)[C@@H]1C/C=C\CCCC(=O)OC` (some centres not stated), the ED50 is 0.0072 mg/kg.

As to `CCCCC[C@H](O)/C=C/[C@H]1[C@H](O)CC(=O)[C@@H]1C/C=C\CCCC(=O)O` [DINOPROSTONE], the ED50 is 0.026 mg/kg.

As for `CCCC[C@@](C)(OC)[C@@H](O)/C=C/C1[C@H](O)C[C@H](O)[C@@H]1C/C=C\CCCC(=O)OC` (some centres not stated), the ED50 was over 2 mg/kg.

With `CCCC[C@@H](OC)[C@H](O)/C=C/C1[C@H](O)CC(=O)[C@@H]1C/C=C\CCCC(=O)O` (some centres not stated), the ED50 was over 0.05 mg/kg.

Consider `CCCC[C@](C)(OC)[C@@H](O)/C=C/C1[C@H](O)CC(=O)[C@@H]1CCCCCCC(=O)OC` (stereo in doubt; form 1), for which the ED50 is over 3 mg/kg.

For the molecule `CCCC[C@@](C)(OC)[C@H](O)/C=C/C1[C@H](O)CC(=O)[C@@H]1CCCCCCC(=O)OC` (some centres not stated), the ED50 is 0.0045 mg/kg.

For the molecule `CCCC[C@](C)(OC)[C@H](O)/C=C/C1[C@H](O)C[C@H](O)[C@@H]1C/C=C\CCCC(=O)OC` (some centres not stated), the ED50 was over 2 mg/kg.

As for `CCCC[C@@](C)(OC)[C@H](O)/C=C/C1[C@H](O)C[C@H](O)[C@@H]1C/C=C\CCCC(=O)OC` (some centres not stated), the ED50 worked out at 1.5 mg/kg.

For `CCCCC[C@H](O)/C=C/[C@H]1[C@H](O)CC(=O)[C@@H]1CCCCCCC(=O)O` [ALPROSTADIL], the ED50 stood at 0.0285 mg/kg.

Turning to `CCCC[C@@](C)(OC)[C@@H](O)/C=C/C1[C@H](O)CC(=O)[C@@H]1CCCCCCC(=O)OC` (some centres not stated), the ED50 was over 1 mg/kg.

The subject of another experiment is Cricetinae gen. sp. Described as §3.
Conditions: not given
It counts as functional, Mesocricetus auratus. The method in brief: as §1
As for `CCCC[C@](C)(OC)[C@@H](O)/C=C/C1[C@H](O)C[C@H](O)[C@@H]1C/C=C\CCCC(=O)OC` (some centres not stated), the ED50 is over 4 mg/kg.

In turn, `CCCCC[C@H](O)/C=C/[C@H]1[C@H](O)CC(=O)[C@@H]1C/C=C\CCCC(=O)O` [DINOPROSTONE] registered an ED50 of 0.7 mg/kg.

In turn, `CCCC[C@@](C)(OC)[C@@H](O)/C=C/C1[C@H](O)C[C@H](O)[C@@H]1C/C=C\CCCC(=O)OC` (some centres not stated) gave an ED50 of over 4 mg/kg.

On to `CCCC[C@](C)(OC)[C@H](O)/C=C/C1[C@H](O)C[C@H](O)[C@@H]1C/C=C\CCCC(=O)OC` (some centres not stated), for which the ED50 was found to be 1.5 mg/kg.

As to `CCCC[C@@](C)(OC)[C@H](O)/C=C/C1[C@H](O)C[C@H](O)[C@@H]1C/C=C\CCCC(=O)OC` (some centres not stated), the ED50 amounted to 0.6 mg/kg.

As to `CCCCC[C@H](O)/C=C/[C@H]1[C@H](O)CC(=O)[C@@H]1CCCCCCC(=O)O` [ALPROSTADIL], the ED50 is 1.8 mg/kg.

Tested on in another experiment: not listed separately
Description: Ratio of ED50 for diarrhea to ID50 (antisecretory activity). It counts as functional.
Conditions: not given
Take `CCCC[C@@](C)(OC)[C@H](O)/C=C/C1[C@H](O)CC(=O)[C@@H]1C/C=C\CCCC(=O)OC` (some centres not stated): the Ratio came out at 105.

In the case of `CCCCC[C@H](O)/C=C/[C@H]1[C@H](O)CC(=O)[C@@H]1C/C=C\CCCC(=O)O` [DINOPROSTONE], the Ratio was found to be 58.

Consider `CCCC[C@@](C)(OC)[C@H](O)/C=C/C1[C@H](O)CC(=O)[C@@H]1CCCCCCC(=O)OC` (some centres not stated), for which the Ratio is 300.

Turning to `CCCCC[C@H](O)/C=C/[C@H]1[C@H](O)CC(=O)[C@@H]1CCCCCCC(=O)O` [ALPROSTADIL], the Ratio was 36.

Another experiment relates to Rattus norvegicus. In words: Compound was evaluated for antisecretion activity using stomach perfusion test in the anesthetized rat (ig administration). It counts as functional.
Conditions: not given
Molecule `CCCC[C@@](C)(OC)[C@H](O)/C=C/C1[C@H](O)CC(=O)[C@@H]1CCCCCCC(=O)OC` (some centres not stated) had an ID50 of 15 µg/kg.

Staying with this experiment, now noted: Rattus norvegicus, Stomach, po; read-out: ID50 (the source's name).
On to `CCCCC[C@H](O)/C=C/[C@H]1[C@H](O)CC(=O)[C@@H]1C/C=C\CCCC(=O)O` [DINOPROSTONE], for which the ED50 was over 0.1 mg/kg.

For the molecule `CCCC[C@@](C)(OC)[C@H](O)/C=C/C1[C@H](O)CC(=O)[C@@H]1CCCCCCC(=O)OC` (some centres not stated), the ED50 stood at 0.015 mg/kg.

Turning to `CCCCC(OC)[C@H](O)/C=C/C1[C@H](O)CC(=O)[C@@H]1CCCCCCC(=O)O` (some centres not stated), the ED50 is over 0.1 mg/kg.

The subject of another experiment is Mus musculus. In words: Compound was evaluated for diarrheal effect in mice (po administration). It counts as functional.
Conditions: not given
A digest of the protocol: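 Mice fasted 24 h, then given logarithmically graded oral doses of 100–4000 μg/kg. Animals caged singly on blotting paper for 1 h, and stool dampness spots scored on a 0–4 scale. ED50 calculated by the Miller–Tainter method.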
`CCCC[C@](C)(OC)[C@@H](O)/C=C/C1[C@H](O)CC(=O)[C@@H]1CCCCCCC(=O)OC` (stereo in doubt; form 2): the ED50 came out at 0.774 mg/kg.

In turn, `CCCC[C@](C)(OC)[C@@H](O)/C=C/C1[C@H](O)CC(=O)[C@@H]1CCCCCCC(=O)OC` (stereo in doubt; form 1) yielded an ED50 of over 4 mg/kg.

Staying with this experiment, now noted: Mus musculus, po; read-out: ED50.
Take `CCCC[C@](C)(OC)[C@@H](O)/C=C/C1[C@H](O)CC(=O)[C@@H]1C/C=C\CCCC(=O)OC` (some centres not stated): the ED50 is 0.912 mg/kg.

Turning to `CCCC[C@](C)(OC)[C@H](O)/C=C/C1[C@H](O)CC(=O)[C@@H]1C/C=C\CCCC(=O)OC` (some centres not stated), the ED50 was found to be 0.479 mg/kg.

Turning to `CCCC[C@](C)(OC)[C@@H](O)/C=C/C1[C@H](O)C[C@H](O)[C@@H]1C/C=C\CCCC(=O)OC` (some centres not stated), the ED50 is over 4 mg/kg.

As to `CCCC[C@@](C)(OC)[C@H](O)/C=C/C1[C@H](O)CC(=O)[C@@H]1C/C=C\CCCC(=O)OC` (some centres not stated), the ED50 amounted to 0.757 mg/kg.

For `CCCCC[C@H](O)/C=C/[C@H]1[C@H](O)CC(=O)[C@@H]1C/C=C\CCCC(=O)O` [DINOPROSTONE], the ED50 worked out at 1.5 mg/kg.

On to `CCCC[C@@](C)(OC)[C@@H](O)/C=C/C1[C@H](O)C[C@H](O)[C@@H]1C/C=C\CCCC(=O)OC` (some centres not stated), for which the ED50 was over 4 mg/kg.

With `CCCC[C@@](C)(OC)[C@H](O)/C=C/C1[C@H](O)CC(=O)[C@@H]1CCCCCCC(=O)OC` (some centres not stated), the ED50 came to 1.35 mg/kg.

Consider `CCCC[C@](C)(OC)[C@H](O)/C=C/C1[C@H](O)C[C@H](O)[C@@H]1C/C=C\CCCC(=O)OC` (some centres not stated), for which the ED50 came out at 1.81 mg/kg.

As for `CCCC[C@@](C)(OC)[C@H](O)/C=C/C1[C@H](O)C[C@H](O)[C@@H]1C/C=C\CCCC(=O)OC` (some centres not stated), the ED50 was 0.888 mg/kg.

As to `CCCCC[C@H](O)/C=C/[C@H]1[C@H](O)CC(=O)[C@@H]1CCCCCCC(=O)O` [ALPROSTADIL], the ED50 is 1.02 mg/kg.

For `CCCCC[C@H](O)/C=C/[C@@H]1[C@@H](C/C=C\CCCC(=O)O)[C@@H](O)C[C@H]1O` [DINOPROST], the ED50 is 0.57 mg/kg.

As for `CCCC[C@@](C)(OC)[C@@H](O)/C=C/C1[C@H](O)CC(=O)[C@@H]1CCCCCCC(=O)OC` (some centres not stated), the ED50 is over 4 mg/kg.

A further experiment deals with Rattus norvegicus. Description: Compound was evaluated for antisecretion activity using stomach perfusion test in the anesthetized rat (iv administration) in experiment 1. It counts as functional. Particulars: read-out: ID50 (the source's name). A digest of the protocol: as §2
Turning to `CCCC[C@](C)(OC)[C@@H](O)/C=C/C1[C@H](O)CC(=O)[C@@H]1CCCCCCC(=O)OC` (stereo in doubt; form 2), the ED50 was 0.1 mg/kg.

These data come from ChEMBL document CHEMBL1123220, “Structure-activity studies of 16-methoxy-16-methyl prostaglandins” (1986).
